Source: ChEMBL document CHEMBL1122007, “A comparison of the inhibition of growth of methotrexate-resistant and -sensitive leukemia cells in culture by triazines. Evidence for a new mechanism of cell resistance to methotrexate” (1982)

Tested on: L5178Y
Experiment: Compound was tested in vitro for concentration required to decrease 50% growth rate of murine leukemia L5178Y/R cell culture
Assay type: functional, Mus musculus
How it was run: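 Seeded at 4.0-6.0 × 10^4 cells/mL in duplicate. Drug added 1:10, at least eight concentrations, for 48 h of continuous exposure under 5% CO2. Cells counted by Coulter counter. ID50 is the concentration that halves the growth rate (doubles the generation time), read from the dose-response curve.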

Structure (SMILES) | Log 1/C
CCCCCCCCCOc1cccc(N2C(N)=NC(N)=NC2(C)C)c1 | 6.57
CC(C)c1cccc(OCc2cccc(N3C(N)=NC(N)=NC3(C)C)c2)c1 | 5.87
CC1(C)N=C(N)N=C(N)N1c1cccc(CNc2cc(C(N)=O)cc(C(N)=O)c2)c1 | 3.79
Cc1cccc(OCc2cccc(N3C(N)=NC(N)=NC3(C)C)c2)c1 | 5.59
CC1(C)N=C(N)N=C(N)N1c1cccc(COc2cccc(NC(N)=O)c2)c1 | 4.74
CC1(C)N=C(N)N=C(N)N1c1cccc(OCCOc2cccc(C(F)(F)F)c2)c1 | 5.85
CC(=O)Nc1cccc(OCc2cccc(N3C(N)=NC(N)=NC3(C)C)c2)c1 | 4.95
CC1(C)N=C(N)N=C(N)N1c1cccc([N+](=O)[O-])c1 | 5.03
CC1(C)N=C(N)N=C(N)N1c1cccc(CSc2ccccc2)c1 | 6.2
CC1(C)N=C(N)N=C(N)N1c1cccc(C(O)c2ccccc2)c1 (configuration not stated) | 4.17
CC1(C)N=C(N)N=C(N)N1c1cccc(OCCOc2ccccc2)c1 | 5.02
CC1(C)N=C(N)N=C(N)N1c1cccc(F)c1 | 5.24
CC(C)(C)c1cccc(N2C(N)=NC(N)=NC2(C)C)c1 | 6.03
CC1(C)N=C(N)N=C(N)N1c1cccc(Br)c1 | 5.9
CC1(C)N=C(N)N=C(N)N1c1cccc(I)c1 | 5.91
CC1(C)N=C(N)N=C(N)N1c1cccc(OCc2ccc(Cl)c(Cl)c2)c1 | 5.8
CCCCCCCCCCCOc1cccc(N2C(N)=NC(N)=NC2(C)C)c1 | 6.38
CC1(C)N=C(N)N=C(N)N1c1cccc(COc2ccccc2)c1 | 5.67
CCc1cccc(OCc2cccc(N3C(N)=NC(N)=NC3(C)C)c2)c1 | 5.74

Structure (SMILES) | Log 1/C
CC1(C)N=C(N)N=C(N)N1c1cccc(COc2cccc(C#N)c2)c1 | 5.25
CCCCCCCCCCCCOc1cccc(N2C(N)=NC(N)=NC2(C)C)c1 | 6.24
CCCCCCCCCCCCCOc1cccc(N2C(N)=NC(N)=NC2(C)C)c1 | 6.52
CCCCCCc1cccc(N2C(N)=NC(N)=NC2(C)C)c1 | 6.39
CC(C)(C)c1cccc(OCc2cccc(N3C(N)=NC(N)=NC3(C)C)c2)c1 | 6.08
CC1(C)N=C(N)N=C(N)N1c1cccc(COc2cccc(NC(=N)S)c2)c1 | 4.01
CCCCCCCCCCCCCCOc1cccc(N2C(N)=NC(N)=NC2(C)C)c1 | 6.49
CC1(C)N=C(N)N=C(N)N1c1cccc(COc2cccc(Cl)c2)c1 | 5.93
COc1cccc(OCc2cccc(N3C(N)=NC(N)=NC3(C)C)c2)c1 | 5.36
CC1(C)N=C(N)N=C(N)N1c1cccc(COc2cccc(CO)c2)c1 | 4.77
CN(C)C(=O)c1cccc(COc2ccc(N3C(N)=NC(N)=NC3(C)C)cc2Cl)c1 | 5.4
CC1(C)N=C(N)N=C(N)N1c1cccc(OCCCCOc2cccc(C(F)(F)F)c2)c1 | 6.28
CC(=O)c1cccc(N2C(N)=NC(N)=NC2(C)C)c1 | 4.56
CC1(C)N=C(N)N=C(N)N1c1cccc(OCCCCOc2ccccc2)c1 | 5.3
Cc1cccc(N2C(N)=NC(N)=NC2(C)C)c1 | 4.97
CC1(C)N=C(N)N=C(N)N1c1cccc(OCc2ccccc2)c1 | 5.19
CCCCOc1cccc(N2C(N)=NC(N)=NC2(C)C)c1 | 5.95
CN(Cc1cnc2nc(N)nc(N)c2n1)c1ccc(C(=O)N[C@@H](CCC(=O)O)C(=O)O)cc1 [METHOTREXATE] | 2.9
